Compounds with a hit are over-represented: about 4.1% of the library has one in this group of screens.
SMARCA2 act: SMARCA2 function activation, primary screen; hit rate 1% among 370,000; activation, % at 9.1 µM; AID 652017; MG213 cells, MMTV-luciferase reporter, dexamethasone, overnight; in the data active = activation above about 7.8%;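 also: 0% = vehicle wells and 100% = reference activator wells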
MPTP block: inhibitors of mitochondrial permeability transition pore; isolated mouse mitochondria, Ca2+ swelling absorbance, 30 min; inhibition, % at 10 µM; hit rate 1.4% among 360,000;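 active = inhibition of 50% or more, scaled per plate between neutral and stimulator controls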;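 also: 0% = DMSO wells given calcium and 100% = 1 mM EGTA wells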
ATG4B inh: blocks human ATG4B protease cleavage of LC3 substrate; ATG4B cleavage of LC3-PLA2, NBD-HPC fluorescence, 1 h; Q9Y4P1; AID 504462; hit rate 0.51% among 340,000; inhibition, % at 8.33 µM; in the data active = inhibition above about 40%
MC4R antag cAMP: blocks human MC4R cAMP signaling; P32245; MC4R-expressing cells, MTII-stimulated cAMP, LANCE TR-FRET; inhibition, % at 6.5 µM; hit rate 0.48% among 360,000; AID 540295;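 active = inhibition above its plate's cutoff, the mean of tested wells on that plate plus 3 SD, cut at about 29% in these data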;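 also: 0% = Melanotan II alone and 100% = Melanotan II plus saturating MCL0020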
Target sequence (P32245 whole entry, looked up): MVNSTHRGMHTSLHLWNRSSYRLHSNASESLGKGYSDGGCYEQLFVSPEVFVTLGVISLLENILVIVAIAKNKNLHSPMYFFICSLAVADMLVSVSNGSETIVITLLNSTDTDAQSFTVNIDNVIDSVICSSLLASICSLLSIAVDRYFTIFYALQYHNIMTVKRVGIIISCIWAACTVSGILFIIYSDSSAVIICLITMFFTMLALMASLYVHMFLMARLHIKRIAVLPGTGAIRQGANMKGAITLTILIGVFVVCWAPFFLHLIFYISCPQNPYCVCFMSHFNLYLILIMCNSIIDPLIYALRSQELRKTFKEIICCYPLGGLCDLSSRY
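Material – human MC4R-expressing U2OS cells · Repeats – no replicates · Detection – TR-FRET with Eu-cAMP and labeled anti-cAMP, 671 nm · Times – compound 30 min, challenge 1 h, detection 1 h · Compound – single nominal compound dose of 6.5 µM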
MC4R barr agon: human MC4R agonism via beta-arrestin | P32245 | U2OS MC4R beta-arrestin complementation, luminescence; percent of melanotan II response, DMSO zero | activation, % at 8.9 µM | hit rate 0.98% among 360,000 | AID 540308;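 active = activation above a per-plate cutoff, the mean activation of sample wells on that plate plus 3 SD, cut at about 8% in these data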
cAMP nonselect: nonselective cAMP signaling inhibitor, MC4R antagonist counter-screen. inhibition, % at 6.5 µM. hit rate 26% among 1,600. AID 602193. shares compounds with MC4R antag cAMP. parental U2OS, forskolin cAMP, LANCE TR-FRET;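 active = mean inhibition over triplicates above the low-control well mean plus 3 SD, set per campaign, cut at about 13% in these data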;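 also: signal is single emission at 671 nm which falls as cellular cAMP rises; 0% = forskolin-stimulated wells and 100% = buffer without forskolin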
MC4R antag conf: human MC4R cAMP antagonism confirmation; hit rate 27% among 1,600; MC4R-expressing cells, MTII-stimulated cAMP, TR-FRET; inhibition, % at 6.5 µM; AID 602195; shares compounds with MC4R antag cAMP; in the data active = inhibition above about 29%;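 also: 0% = agonist stimulated wells alone and 100% = agonist stimulated wells plus saturating reference antagonist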
An asterisk follows results filed as active.

For O=C(c1ccccc1Cl)N1CCNCC1 the results were SMARCA2 act 4, MPTP block -2, ATG4B inh -7, MC4R antag cAMP 10 and MC4R barr agon -1.
Cc1sc2ncnc(Sc3ccccc3C(=O)O)c2c1C was read as SMARCA2 act -2, MPTP block -3, ATG4B inh -3, MC4R antag cAMP 97*, MC4R barr agon 0, cAMP nonselect 50* and MC4R antag conf 87*.
For S=C(Nc1ccccc1)OC1CCC12CCC(c1ccccc1)CC2 (stereo not given) the results were SMARCA2 act -2.
Cc1ccccc1N1CCN(C2CCCN(C(=O)CN3CCCC3=O)C2)CC1 (stereo not given) was read as SMARCA2 act -1, MPTP block 1, ATG4B inh 1, MC4R antag cAMP 31*, MC4R barr agon 0, cAMP nonselect -2 and MC4R antag conf -4.
For CCOC(=O)c1c(NC(=O)CSc2nnc(-c3ccccc3)o2)sc(C(C)=O)c1C the results were SMARCA2 act 2, MPTP block 12, ATG4B inh -10, MC4R antag cAMP 5 and MC4R barr agon 0.
For CCOC(=O)c1c(NC(=O)C(C)OC(=O)C2=COCCO2)sc2c1CCCC2 (stereo not given) the results were MPTP block 0, ATG4B inh -41, MC4R antag cAMP 36*, MC4R barr agon 0, cAMP nonselect 0 and MC4R antag conf 19.
`Cc1ccc(-n2c(Cc3cccs3)nnc2SCc2ccc(C#N)cc2)cc1` gave SMARCA2 act -3.
`CN(C)C(=O)COC(=O)[C@H](Cc1ccccc1)NC(=O)c1ccco1` gave SMARCA2 act -3, MPTP block 10, ATG4B inh -5, MC4R antag cAMP 29*, MC4R barr agon -1, cAMP nonselect 14* and MC4R antag conf 27.
CCn1c(=O)n(CC(=O)N2CCCC2)c(=O)c2ccccc21 was read as SMARCA2 act -3.
For COCCCNC(=O)C[C@H]1C[C@@]2(C(=O)OC)C(=C[C@H](C(C)C)O[C@@H]2C2CC2)N(Cc2cccc3ccccc23)C1=O the results were SMARCA2 act -3.
Screening CC(Sc1ccc2ccccc2n1)C(=O)O (stereo not given) returned SMARCA2 act 4, MPTP block 0, ATG4B inh 6, MC4R antag cAMP 58*, MC4R barr agon 3, cAMP nonselect 42* and MC4R antag conf 77*.
O=C(CN1CCN(Cc2ccccc2)CC1)N/N=C\c1ccccc1[N+](=O)[O-] was read as SMARCA2 act 3.
For CCCCCCCCN1C(=O)N(Cc2ccc(OC)cc2)S(=O)(=O)c2ccc(F)cc21 the results were SMARCA2 act -4.
CC(Sc1cnc2ccccc2n1)C(=O)O (stereo not given) was read as SMARCA2 act -2, MPTP block 5, ATG4B inh -8, MC4R antag cAMP 25 and MC4R barr agon -1.
`CCN1CCN(C(c2cccs2)C(C)NS(=O)(=O)c2ccc(C)cc2)CC1` (stereo not given) gave SMARCA2 act -1, MPTP block -1, ATG4B inh -5, MC4R antag cAMP 30*, MC4R barr agon -2, cAMP nonselect 1 and MC4R antag conf -8.
For CC(C)N(c1ccccc1)c1ccc(NC(=O)COC(=O)CCN2C(=O)c3cccc([N+](=O)[O-])c3C2=O)cc1 the results were SMARCA2 act -2, MPTP block 3, ATG4B inh -5, MC4R antag cAMP 36*, MC4R barr agon 7, cAMP nonselect 13 and MC4R antag conf 21.
`Cc1c(-c2ccccc2)nnn1-c1ccc(F)c(Cl)c1` gave SMARCA2 act 0.
`CC1=NNC(=O)/C1=C\c1cn(-c2ccccc2)nc1-c1ccccc1` gave SMARCA2 act -10, MPTP block -6, ATG4B inh 11, MC4R antag cAMP 51*, MC4R barr agon -4, cAMP nonselect 26* and MC4R antag conf 57*.
For COc1ccc(/C=N/NC(=O)C2COc3ccccc3O2)cc1OC (stereo not given) the results were SMARCA2 act 1, MPTP block 0, ATG4B inh 4, MC4R antag cAMP 29*, MC4R barr agon 2, cAMP nonselect -2 and MC4R antag conf -12.
Screening COC(=O)C1=C(C)N(Cc2ccc(C(F)(F)F)cc2)C(=NCc2ccccc2)NC1c1cccc(Cl)c1 (stereo not given) returned SMARCA2 act -8.
Cc1ccc(O)c(C2=Nc3ccccc3N=C(c3ccco3)C2)c1 was read as SMARCA2 act -1, MPTP block 0, ATG4B inh 1, MC4R antag cAMP 0 and MC4R barr agon 3.
`COc1ccc(-c2cc(-c3nc4ccccn4c3NCc3ccccc3)ccc2OC)cc1` gave SMARCA2 act -3, MPTP block 23, ATG4B inh 4, MC4R antag cAMP 37*, MC4R barr agon 3, cAMP nonselect 9 and MC4R antag conf 34*.
`O=C1COc2ccc(C(=O)COC(=O)c3ncc(Cl)c(Cl)c3Cl)cc2N1` gave SMARCA2 act -2, MPTP block 0, ATG4B inh 6, MC4R antag cAMP 29*, MC4R barr agon 5, cAMP nonselect 2 and MC4R antag conf 1.
O=S(=O)(Nc1nc2ccccc2nc1NCc1ccco1)c1ccc(Cl)cc1 was read as SMARCA2 act 1, MPTP block -8, ATG4B inh -13, MC4R antag cAMP 0 and MC4R barr agon 0.
For O=C(c1cccc(Oc2ccccc2)c1)N1CCC(Oc2cccnc2)CC1 the results were SMARCA2 act -1.
O=C(COC(=O)[C@H](Cc1ccccc1)NC(=O)c1cccs1)Nc1c(Cl)cccc1Cl was read as SMARCA2 act 2, MPTP block 0, ATG4B inh -1, MC4R antag cAMP 31*, MC4R barr agon -1, cAMP nonselect 14* and MC4R antag conf 35*.
For S=C(NC1CC1)NC1CCCc2ccccc21 (stereo not given) the results were SMARCA2 act 0, MPTP block 0, ATG4B inh -5, MC4R antag cAMP 28*, MC4R barr agon 3, cAMP nonselect 6 and MC4R antag conf 4.
`CN(C)[C@H]1CCN(c2ccc3c(c2)OCCCN(C2CC2)S3(=O)=O)C1` gave SMARCA2 act -3.
